ChEMBL document CHEMBL5058577, “EUbOPEN Chemogenomics Library 2 (Multiplex)” (2022)

Test system: Fibroblast
Experiment: Multiplex assay against human fibroblast
Type: toxicity, cell-based
Method in brief: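 Live cells were stained at seeding with Hoechst33342, BioTracker Green Microtubule Cytoskeleton Dye, MitoTracker Red and Annexin V Alexa Fluor 680, then imaged on a CQ1 microscope at 37°C and 5% CO2 after compound addition. CellPathfinder machine-learning gating split cells into Hoechst high-intensity objects or normal cells. Normal cells were split into healthy, pyknosed or fragmented nuclei, and pyknosed cells into mitotic or apoptotic. Tubulin, mitochondrial-mass and membrane-permeability phenotypes are per cents of healthy-nucleus cells.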

[1] = 12 h, 1 µM, compound concentration 1 uM, replicate 1
[2] = 12 h, 1 µM, compound concentration 1 uM, replicate 2
[3] = 12 h, 10 µM, compound concentration 10 uM, replicate 1
[4] = 12 h, 10 µM, compound concentration 10 uM, replicate 2
[5] = 24 h, 1 µM, compound concentration 1 uM, replicate 1
[6] = 24 h, 1 µM, compound concentration 1 uM, replicate 2
[7] = 24 h, 10 µM, compound concentration 10 uM, replicate 1
[8] = 24 h, 10 µM, compound concentration 10 uM, replicate 2
[9] = 48 h, 1 µM, compound concentration 1 uM, replicate 1
[10] = 48 h, 1 µM, compound concentration 1 uM, replicate 2
[11] = 48 h, 10 µM, compound concentration 10 uM, replicate 1
[12] = 48 h, 10 µM, compound concentration 10 uM, replicate 2

## CN1CCN(c2ccc(Nc3c4ccccc4nc4ccccc34)cc2)CC1.Cl.Cl.O
[1]
  Population Apoptotic (%): 47%
  Population Fragmented Nuclei (%): 15%
  Population Healthy Nuclei (%): 69%
  Population Hoechst High Intensity Objects (%): 1%
  Population Membrane Permeable-Phenotype (%): 0%
  Population Mitochondria Different-Phenotype (%): 3%
  Population Mitotic Cells (%): 52%
  Population Normal (%): 98%
  Population Pyknosed Nuclei (%): 14%
  Population Tubulin-Different-Phenotype (%): 23%
  Total Cell Count: 135
[2]
  Population Apoptotic (%): 44%
  Population Fragmented Nuclei (%): 28%
  Population Healthy Nuclei (%): 56%
  Population Membrane Permeable-Phenotype (%): 5%
  Population Mitochondria Different-Phenotype (%): 5%
  Population Mitotic Cells (%): 56%
  Population Pyknosed Nuclei (%): 15%
  Population Tubulin-Different-Phenotype (%): 34%
  Total Cell Count: 160
[3]
  Population Apoptotic (%): 91%
  Population Fragmented Nuclei (%): 42%
  Population Healthy Nuclei (%): 49%
  Population Hoechst High Intensity Objects (%): 8%
  Population Membrane Permeable-Phenotype (%): 0%
  Population Mitochondria Different-Phenotype (%): 47%
  Population Mitotic Cells (%): 8%
  Population Normal (%): 91%
  Population Pyknosed Nuclei (%): 8%
  Population Tubulin-Different-Phenotype (%): 90%
  Total Cell Count: 158
[4]
  Population Apoptotic (%): 66%
  Population Fragmented Nuclei (%): 65%
  Population Healthy Nuclei (%): 29%
  Population Hoechst High Intensity Objects (%): 16%
  Population Membrane Permeable-Phenotype (%): 4%
  Population Mitochondria Different-Phenotype (%): 13%
  Population Mitotic Cells (%): 33%
  Population Normal (%): 83%
  Population Pyknosed Nuclei (%): 4%
  Population Tubulin-Different-Phenotype (%): 79%
  Total Cell Count: 177
[5]
  Population Apoptotic (%): 70%
  Population Fragmented Nuclei (%): 21%
  Population Healthy Nuclei (%): 65%
  Population Hoechst High Intensity Objects (%): 0%
  Population Membrane Permeable-Phenotype (%): 0%
  Population Mitochondria Different-Phenotype (%): 2%
  Population Mitotic Cells (%): 29%
  Population Normal (%): 99%
  Population Pyknosed Nuclei (%): 12%
  Population Tubulin-Different-Phenotype (%): 12%
  Total Cell Count: 139
[6]
  Population Apoptotic (%): 60%
  Population Fragmented Nuclei (%): 29%
  Population Healthy Nuclei (%): 57%
  Population Membrane Permeable-Phenotype (%): 3%
  Population Mitochondria Different-Phenotype (%): 7%
  Population Mitotic Cells (%): 40%
  Population Normal (%): 100%
  Population Tubulin-Different-Phenotype (%): 39%
  Total Cell Count: 155
[7]
  Population Apoptotic (%): 77%
  Population Fragmented Nuclei (%): 47%
  Population Healthy Nuclei (%): 39%
  Population Hoechst High Intensity Objects (%): 16%
  Population Membrane Permeable-Phenotype (%): 1%
  Population Mitochondria Different-Phenotype (%): 66%
  Population Mitotic Cells (%): 22%
  Population Normal (%): 83%
  Population Pyknosed Nuclei (%): 12%
  Population Tubulin-Different-Phenotype (%): 94%
  Total Cell Count: 206
[8]
  Population Apoptotic (%): 60%
  Population Fragmented Nuclei (%): 69%
  Population Healthy Nuclei (%): 27%
  Population Hoechst High Intensity Objects (%): 21%
  Population Membrane Permeable-Phenotype (%): 6%
  Population Mitochondria Different-Phenotype (%): 34%
  Population Mitotic Cells (%): 40%
  Population Normal (%): 78%
  Population Pyknosed Nuclei (%): 3%
  Population Tubulin-Different-Phenotype (%): 84%
  Total Cell Count: 205
[9]
  Population Apoptotic (%): 66%
  Population Fragmented Nuclei (%): 23%
  Population Healthy Nuclei (%): 70%
  Population Hoechst High Intensity Objects (%): 1%
  Population Membrane Permeable-Phenotype (%): 0%
  Population Mitochondria Different-Phenotype (%): 4%
  Population Mitotic Cells (%): 33%
  Population Normal (%): 98%
  Population Pyknosed Nuclei (%): 6%
  Population Tubulin-Different-Phenotype (%): 26%
  Total Cell Count: 144
[10]
  Population Apoptotic (%): 55%
  Population Fragmented Nuclei (%): 25%
  Population Healthy Nuclei (%): 68%
  Population Membrane Permeable-Phenotype (%): 1%
  Population Mitotic Cells (%): 44%
  Population Pyknosed Nuclei (%): 5%
  Total Cell Count: 157
[11]
  Population Apoptotic (%): 68%
  Population Fragmented Nuclei (%): 71%
  Population Healthy Nuclei (%): 15%
  Population Hoechst High Intensity Objects (%): 45%
  Population Membrane Permeable-Phenotype (%): 15%
  Population Mitochondria Different-Phenotype (%): 30%
  Population Mitotic Cells (%): 31%
  Population Normal (%): 54%
  Population Pyknosed Nuclei (%): 12%
  Population Tubulin-Different-Phenotype (%): 25%
  Total Cell Count: 235
[12]
  Population Apoptotic (%): 0%
  Population Fragmented Nuclei (%): 88%
  Population Healthy Nuclei (%): 11%
  Population Hoechst High Intensity Objects (%): 38%
  Population Membrane Permeable-Phenotype (%): 25%
  Population Mitochondria Different-Phenotype (%): 12%
  Population Mitotic Cells (%): 0%
  Population Normal (%): 61%
  Population Pyknosed Nuclei (%): 0%
  Population Tubulin-Different-Phenotype (%): 56%
  Total Cell Count: 236
